The test system of series [1] is Enterococcus faecium. Nature of the series: Antibacterial activity against vancomycin-resistant Enterococcus faecium U200 assessed as bacterial growth inhibition incubated for overnight by CLSI-protocol based broth micro-dilution assay. The class given is functional, organism-based. The gist of the method:
(§1)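 Broth microdilution per CLSI in cation-adjusted Mueller-Hinton medium (casein, beef extract, starch). Twofold serial compound dilutions were inoculated at a final 5 × 10^5 CFU/mL and incubated overnight at 37 °C. MIC was the lowest concentration with no visible growth.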
(In general: Dilution methods test growth across graded concentrations, often in twofold steps.)

The species entered for series [2] is Homo sapiens. Nature of the series: Inhibition of human leukocyte elastase using MeoSuc-Ala-Ala-Pro-Val-AMC as substrate incubated for 10 mins.
The test system of series [3] is Escherichia coli. Kind of series: Antibacterial activity against Escherichia coli C600 harboring Tn10 deltalpxC deltatolC mutant assessed as bacterial growth inhibition incubated for overnight by CLSI-protocol based broth micro-dilution assay. The format is functional, organism-based. An outline of the steps: as §1
Series [4] concerns Neisseria gonorrhoeae. Nature of the series: Antibacterial activity against Neisseria gonorrhoeae S1441 assessed as bacterial growth inhibition incubated for overnight by CLSI-protocol based broth micro-dilution assay. The format is functional, organism-based. The gist of the method: (§2)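 Neisseria MIC by CLSI broth microdilution in cation-adjusted Mueller-Hinton medium supplemented with 2.5% fetal bovine serum. Compound in 2-fold serial dilution; final inoculum 5 × 10^5 CFU/mL. Incubated overnight at 37 °C. MIC is the lowest concentration with no visible growth.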

For series [5], the system named is Pseudomonas aeruginosa. Nature of the series: Antibacterial activity against Pseudomonas aeruginosa ATCC27853 assessed as bacterial growth inhibition incubated for overnight by CLSI-protocol based broth micro-dilution assay. The class given is functional, organism-based. The gist of the method:
(§3)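 Broth microdilution MIC in cation-adjusted Mueller-Hinton medium, following CLSI. Compound in 2-fold serial dilution; bacteria at a final 5 × 10^5 CFU/mL. Incubated overnight at 37 °C. MIC taken as the lowest concentration preventing visible growth.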

Series [6] concerns the target Procathepsin L (Homo sapiens) (UniProt P07711). Nature of the series: Inhibition of human Cathepsin L using Z-Phe-Arg-pNA as substrate incubated for 60 mins.
In series [7] the test system is Caco-2. Nature of the series: Cytotoxicity against human Caco-2 cells assessed as cell count up to 10 uM by Hoechst dye based analysis. The format is toxicity. The conditions noted are these: caco-2, 10 µM.
Series [8] has as its system Enterococcus faecium. Nature of the series: Antibacterial activity against Enterococcus faecium BM4147-1 assessed as bacterial growth inhibition incubated for overnight by CLSI-protocol based broth micro-dilution assay. The format is functional, organism-based. The gist of the method: as §3
The subject of series [9] is Nakaseomyces glabratus. Kind of series: Antifungal activity against Candida glabrata Tu04 assessed as inhibition of fungal growth incubated for 48 hrs by TECAN M200 microtiter plate reader analysis. The class given is functional, organism-based. An outline of the steps: (§4)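 EUCAST broth microdilution with direct colony suspension inoculum of 0.5–2.5 × 10^5 CFU/mL, using clinical Candida isolates. Medium was MOPS-buffered RPMI 1640 with glucose to a final 2%, pH 7.0. Plates incubated 48 h at 37 °C, then read at 530 nm to give MIC.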

Series [10] relates to Klebsiella pneumoniae. Kind of series: Antibacterial activity against Klebsiella pneumoniae ATCC12657 assessed as bacterial growth inhibition incubated for overnight by CLSI-protocol based broth micro-dilution assay. The class given is functional, organism-based. An outline of the steps: as §3
The subject of series [11] is Escherichia coli. Nature of the series: Antibacterial activity against Escherichia coli ATCC25922 assessed as bacterial growth inhibition incubated for overnight by CLSI-protocol based broth micro-dilution assay. The class given is functional, organism-based. An outline of the steps: as §3
For series [12], the system named is Candida albicans. Kind of series: Antifungal activity against Candida albicans Tu03 assessed as inhibition of fungal growth incubated for 48 hrs by TECAN M200 microtiter plate reader analysis. The format is functional, organism-based. An outline of the steps:
as §4

Series [13] has as its system Enterococcus faecium. Nature of the series: Antibacterial activity against vancomycin-resistant Enterococcus faecium 6011 assessed as bacterial growth inhibition incubated for overnight by CLSI-protocol based broth micro-dilution assay. The format is functional, organism-based. An outline of the steps: as §1
In series [14] the test system is Caco-2. Kind of series: Cytotoxicity against human Caco-2 cells assessed as cell count up to 10 uM measured after 48 hrs by Hoechst dye based analysis. Particulars: caco-2, 48 h. The format is toxicity.
The test system of series [15] is Klebsiella aerogenes. Kind of series: Antibacterial activity against Enterobacter aerogenes ATCC13048 assessed as bacterial growth inhibition incubated for overnight by CLSI-protocol based broth micro-dilution assay. The format is functional, organism-based. The gist of the method:
as §3

The subject of series [16] is Staphylococcus aureus. Kind of series: Antibacterial activity against Staphylococcus aureus ATCC29213 assessed as bacterial growth inhibition incubated for overnight by CLSI-protocol based broth micro-dilution assay. The class given is functional, organism-based. An outline of the steps:
as §3

The test system of series [17] is Enterococcus faecium. Nature of the series: Antibacterial activity against Enterococcus faecium 115.2 assessed as bacterial growth inhibition incubated for overnight by CLSI-protocol based broth micro-dilution assay. The class given is functional, organism-based. An outline of the steps: as §3
For series [18], the system named is Enterococcus faecium. Kind of series: Antibacterial activity against vancomycin-resistant Enterococcus faecium BM4147 assessed as bacterial growth inhibition incubated for overnight by CLSI-protocol based broth micro-dilution assay. The class given is functional, organism-based. An outline of the steps:
as §1

Series [19] deals with Candida albicans. Kind of series: Antifungal activity against Candida albicans Tu01 assessed as inhibition of fungal growth incubated for 48 hrs by TECAN M200 microtiter plate reader analysis. The class given is functional, organism-based. An outline of the steps:
as §4

In series [20] the test system is Acinetobacter baumannii. Kind of series: Antibacterial activity against Acinetobacter baumannii 09987 assessed as bacterial growth inhibition incubated for overnight by CLSI-protocol based broth micro-dilution assay. The format is functional, organism-based. An outline of the steps: as §3
Series [21] relates to Severe acute respiratory syndrome coronavirus 2. Nature of the series: Inhibition of SARS CoV-2 MPro using Boc-Abu-Tle-Leu-Gln-AMC as substrate incubated for 10 mins. An outline of the steps:
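Purified SARS-CoV-2 main protease (cysteine protease) was assayed with a fluorogenic peptide substrate. AMC release was followed continuously over 10 min.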

Series [22] has as its system Candida albicans. Kind of series: Antifungal activity against Candida albicans Tu02 assessed as inhibition of fungal growth incubated for 48 hrs by TECAN M200 microtiter plate reader analysis. The format is functional, organism-based. The gist of the method:
as §4

In series [23] the test system is Enterococcus faecalis. Nature of the series: Antibacterial activity against Enterococcus faecalis ATCC29212 assessed as bacterial growth inhibition incubated for overnight by CLSI-protocol based broth micro-dilution assay. The format is functional, organism-based. An outline of the steps: as §3
For series [24], the system named is Candida tropicalis. Kind of series: Antifungal activity against Candida tropicalis Tu05 assessed as inhibition of fungal growth incubated for 48 hrs by TECAN M200 microtiter plate reader analysis. The class given is functional, organism-based. An outline of the steps:
as §4

The test system of series [25] is Bacillus subtilis. Nature of the series: Antibacterial activity against Bacillus subtilis 168 assessed as bacterial growth inhibition incubated for overnight by CLSI-protocol based broth micro-dilution assay. The class given is functional, organism-based. An outline of the steps:
as §3

Series [26] concerns Candida albicans. Nature of the series: Antifungal activity against Candida albicans ATCC90028 assessed as inhibition of fungal growth incubated for 48 hrs by TECAN M200 microtiter plate reader analysis. The class given is functional, organism-based. The gist of the method:
as §4

For series [27], the system named is Enterococcus faecium. Kind of series: Antibacterial activity against Enterococcus faecium K209.5 assessed as bacterial growth inhibition incubated for overnight by CLSI-protocol based broth micro-dilution assay. The class given is functional, organism-based. The gist of the method: as §3
For series [28], the system named is Neisseria gonorrhoeae. Kind of series: Antibacterial activity against Neisseria gonorrhoeae ATCC19424 assessed as bacterial growth inhibition incubated for overnight by CLSI-protocol based broth micro-dilution assay. The class given is functional, organism-based. The gist of the method: as §2
In series [29] the test system is HeLa. Nature of the series: Cytotoxicity against human HeLa cells measured after 24 hrs by resazurin staining based analysis. The class given is functional, cell-based. The gist of the method: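 HeLa cells in RPMI with 10% FBS were seeded at 1 × 10^4 per well onto 2-fold compound dilutions, run in duplicate. Incubation was 24 h at 37 °C, 5% CO2. Resazurin was then added (200 μM final) and incubated overnight. Resorufin fluorescence (ex 560/em 600 nm) was read relative to untreated control.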

In series [30] the test system is SARS-CoV-2. Nature of the series: Antiviral activity against SARS-CoV-2 expressing mNeonGreen infected in Caco-2 cells at 0.26 MOI assessed as reduction in infection rate for 48 hrs post infection by Hoechst dye based analysis. The format is functional, organism-based. Particulars: Severe acute respiratory syndrome coronavirus 2, Caco-2, 48 h.
Series [31] relates to SARS-CoV-2. Nature of the series: Antiviral activity against SARS-CoV-2 expressing mNeonGreen infected in human Caco-2 cells at 0.26 MOI assessed as reduction in infection rate at 5 to 10 uM pre-treated with compound for 2.5 hrs followed by viral infection and measured after 48 hrs by Hoechst dye based analysis relative to control. On the set-up: scale not given: the % may be the effect or the level left. The class given is functional, Severe acute respiratory syndrome coronavirus 2. The conditions noted are these: dose 5-10 µM, time 50.5 hrs.

Series [32] can be described thus: Cytotoxicity against human Caco-2 cells assessed as cell count for 48 hrs by Hoechst dye based analysis. The format is toxicity.
The test system of series [33] is SARS-CoV-2. Kind of series: Antiviral activity against SARS-CoV-2 expressing mNeonGreen infected in human Caco-2 cells at 0.26 MOI assessed as reduction in infection rate at 2.5 to 10 uM for 48 hrs post infection by Hoechst dye based analysis relative to control. The class given is functional, Severe acute respiratory syndrome coronavirus 2. The arrangement: scale not given: the % may be the effect or the level left. Particulars: dose 2.5-10 µM.

Each structure is given as a SMILES string. The source made the active and inactive calls. No cut-off for these calls is given here.

Procathepsin L (Homo sapiens), sequence (P07711 114-333 limits assumed): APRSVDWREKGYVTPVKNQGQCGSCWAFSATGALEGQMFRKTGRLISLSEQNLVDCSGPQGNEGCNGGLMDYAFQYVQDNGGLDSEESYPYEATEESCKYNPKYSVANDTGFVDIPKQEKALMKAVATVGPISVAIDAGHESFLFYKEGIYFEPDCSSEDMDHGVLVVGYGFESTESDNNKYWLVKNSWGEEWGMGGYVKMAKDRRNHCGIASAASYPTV

Consider `CCCCCCC[C@@H](O)CC(=O)N[C@@H](CC(C)C)C(=O)N[C@@H](CCC(N)=O)C(=O)O`, for which the result in series [1], in series [3], in [4], in series [5], in series [8] and in series [9] was inactive. Also, the outcome in series [10], in series [11], in [12], in series [13], in [15] and in [16] was inactive. Further, the result in [17], in series [18], in series [19], in [20], in [22] and in series [23] was inactive. The result in series [24], in series [25], in series [26], in series [27], in [28] and in series [29] was inactive. Also, the inhibition result in series [2], in series [6] and in series [21] was “inactive” throughout. Moreover, the Activity result in [7] and in [14] was “Toxic” throughout.

Consider `CCCCCCC[C@@H](O)CC(=O)N[C@@H](CC(C)C)C(=O)N[C@H](CCC(N)=O)C(=O)N[C@H]1C(=O)N[C@H](C(C)C)C(=O)N[C@H](CC(C)C)C(=O)N[C@H](CO)C(=O)N[C@@H](CC(C)C)C(=O)N[C@H](CO)C(=O)N[C@@H]([C@@H](C)CC)C(=O)O[C@@H]1C`, for which the Activity entry in series [7] was “Non-toxic”; in series [14] it was “Non-toxic”; in series [31], 85%; in [33], 60%. Moreover, the EC50 (in general, the midpoint of the concentration-response curve) in series [30] came out at 3.3 µM. For the same molecule, the CC50 – broadly, the concentration giving 50% cytotoxicity – at 48 h in series [32] is greater than 20 µM.

For the origin of these results see ChEMBL document CHEMBL6182897, “Salamandamide Lipodipeptides Are Biosynthetic Intermediate Shunt Products of the Nonamodular Nonribosomal Peptide Assembly Lines of the Viscosin Family” (J Nat Prod, 2025).
